Test results from PMC9050161 (RSC Advances, 2020).

Key:
[1] = molecular target: T1, UGT1A3 (Homo sapiens, UniProt P35503); assay: Inhibition of UGT1A3; format: biochemical
T1 sequence (P35503 29-534): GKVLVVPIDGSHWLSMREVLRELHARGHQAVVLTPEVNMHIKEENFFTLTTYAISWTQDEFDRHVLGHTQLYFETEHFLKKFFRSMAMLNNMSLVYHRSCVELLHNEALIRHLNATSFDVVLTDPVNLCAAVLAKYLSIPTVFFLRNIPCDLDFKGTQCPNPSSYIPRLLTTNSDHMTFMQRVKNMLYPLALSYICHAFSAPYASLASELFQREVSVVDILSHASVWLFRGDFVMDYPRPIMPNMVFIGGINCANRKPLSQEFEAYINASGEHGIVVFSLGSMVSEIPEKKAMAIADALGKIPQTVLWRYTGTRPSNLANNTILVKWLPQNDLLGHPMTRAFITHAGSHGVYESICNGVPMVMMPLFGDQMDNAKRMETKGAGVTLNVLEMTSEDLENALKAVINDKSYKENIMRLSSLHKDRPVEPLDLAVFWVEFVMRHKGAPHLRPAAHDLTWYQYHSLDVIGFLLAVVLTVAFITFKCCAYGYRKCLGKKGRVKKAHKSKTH
Outline: (§1)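 Recombinant human UGTs screened with probe substrates: β-estradiol for UGT1A1, propofol for 1A9, and 4-methylumbelliferone for 1A3, 1A6, 1A7, 1A8, 1A10, 2B4, 2B7, 2B10, 2B15 and 2B17. Incubated at 37 °C without (control) or with test compound at 1, 10 or 100 μM. Glucuronide formation measured relative to control; triplicate.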

[2] = molecular target: CYP2C19 (Homo sapiens, UniProt P33261); assay: Inhibition of CYP2C19; format: biochemical
Outline: (§2)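 Recombinant human CYPs at 0.1 mg mL−1 protein, each with its probe substrate near Km: coumarin 100 μM (2A6), bupropion 100 μM (2B6), paclitaxel 60 μM (2C8), tolbutamide 200 μM (2C9), mephenytoin 100 μM (2C19), chlorzoxazone 200 μM (2E1). Incubated at 37 °C with or without test compound at 1, 10 or 100 μM. UHPLC-TQD-MS read-out; triplicate.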

[3] = molecular target: UGT1A4 (Homo sapiens, UniProt P22310); assay: Activation of UGT1A4; format: biochemical
Outline: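 Recombinant human UGT1A4 with trifluoperazine (TFP) as substrate for N-glucuronidation, at various TFP concentrations with or without test compound. Triplicate. Data fitted to a mechanistic two-site model assuming a reaction site and an allosteric site.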

[4] = molecular target: MRP1 (Homo sapiens, UniProt P33527); assay: M2 excretion in HeLa1A9 cells after shRNA knock-down of MRP1; format: cell-based; conditions: MRP1 partially silenced
Outline: (§3)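 shRNA plasmid against BCRP, MRP1, MRP3 or MRP4 transfected into UGT1A9-expressing HeLa cells, then exposed to 5 μM test compound in HBSS. Medium sampled at 30–120 min with replacement; cells collected at 120 min. UHPLC gave extracellular and intracellular glucuronide, excretion rate, efflux clearance (excretion rate/intracellular concentration) and fraction metabolized (fmet), each compared with control. Triplicate.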

[5] = molecular target: T2, CYP1A2 (Homo sapiens, UniProt P05177); assay: Inhibition of CYP1A2; format: biochemical
T2 sequence (P05177 1-516): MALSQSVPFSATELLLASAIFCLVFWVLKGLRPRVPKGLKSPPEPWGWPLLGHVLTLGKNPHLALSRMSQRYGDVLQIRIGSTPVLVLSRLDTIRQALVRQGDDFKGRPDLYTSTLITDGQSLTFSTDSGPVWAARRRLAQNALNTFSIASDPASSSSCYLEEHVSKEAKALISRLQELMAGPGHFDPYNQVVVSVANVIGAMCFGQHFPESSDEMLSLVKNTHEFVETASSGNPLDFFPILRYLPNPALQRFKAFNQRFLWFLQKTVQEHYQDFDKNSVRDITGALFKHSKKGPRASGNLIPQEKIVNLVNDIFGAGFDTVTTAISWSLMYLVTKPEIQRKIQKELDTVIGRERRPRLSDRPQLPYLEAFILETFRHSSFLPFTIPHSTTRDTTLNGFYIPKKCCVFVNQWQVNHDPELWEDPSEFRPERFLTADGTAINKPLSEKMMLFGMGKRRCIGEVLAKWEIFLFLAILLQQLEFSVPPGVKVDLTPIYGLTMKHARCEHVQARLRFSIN
Outline: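 Recombinant human CYPs at 0.05 mg mL−1 protein, each with its probe substrate near Km: ethoxyresorufin 1 μM (CYP1A1), phenacetin 100 μM (CYP1A2), nifedipine 40 μM (CYP3A4, 3A5). Incubated at 37 °C without (control) or with test compound at 1, 10 and 100 μM. Supernatant analysed by UHPLC-TQD-MS; activity relative to control; triplicate.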

[6] = molecular target: MRP4 (Homo sapiens, UniProt O15439); assay: M2 excretion in HeLa1A9 cells after shRNA knock-down of MRP4; format: cell-based; conditions: MRP4 silencing
Outline: as §3

[7] = tested on: DNA-PK; conditions: cited from earlier work
[8] = molecular target: UGT2B17 (Homo sapiens, UniProt O75795); assay: Inhibition of UGT2B17; format: biochemical; conditions: PI-103 1, 10 and 100 μM
Outline: as §1

[9] = molecular target: T3, CYP2B6 (Homo sapiens, UniProt P20813); assay: Inhibition of CYP2B6; format: biochemical
T3 sequence (P20813 1-491): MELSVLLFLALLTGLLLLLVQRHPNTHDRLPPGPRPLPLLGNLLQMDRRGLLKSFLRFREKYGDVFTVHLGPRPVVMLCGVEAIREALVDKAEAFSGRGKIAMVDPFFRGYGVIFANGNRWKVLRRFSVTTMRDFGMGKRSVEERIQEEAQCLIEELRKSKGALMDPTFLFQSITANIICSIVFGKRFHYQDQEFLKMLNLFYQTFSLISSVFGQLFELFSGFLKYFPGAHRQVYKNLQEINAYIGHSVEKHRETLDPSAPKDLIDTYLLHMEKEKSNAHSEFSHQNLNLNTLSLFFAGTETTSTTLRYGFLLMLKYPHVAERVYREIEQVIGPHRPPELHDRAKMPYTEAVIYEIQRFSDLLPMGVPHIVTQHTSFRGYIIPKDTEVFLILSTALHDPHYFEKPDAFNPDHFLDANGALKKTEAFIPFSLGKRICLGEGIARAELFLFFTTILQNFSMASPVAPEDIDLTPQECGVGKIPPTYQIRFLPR
Outline: as §2

[10] = molecular target: MRP3 (Homo sapiens, UniProt O15438); assay: M2 excretion in HeLa1A9 cells after shRNA knock-down of MRP3; format: cell-based; conditions: MRP3 silenced, p > 0.05
Outline: as §3

Sequence of CYP2C19 (P33261 whole entry): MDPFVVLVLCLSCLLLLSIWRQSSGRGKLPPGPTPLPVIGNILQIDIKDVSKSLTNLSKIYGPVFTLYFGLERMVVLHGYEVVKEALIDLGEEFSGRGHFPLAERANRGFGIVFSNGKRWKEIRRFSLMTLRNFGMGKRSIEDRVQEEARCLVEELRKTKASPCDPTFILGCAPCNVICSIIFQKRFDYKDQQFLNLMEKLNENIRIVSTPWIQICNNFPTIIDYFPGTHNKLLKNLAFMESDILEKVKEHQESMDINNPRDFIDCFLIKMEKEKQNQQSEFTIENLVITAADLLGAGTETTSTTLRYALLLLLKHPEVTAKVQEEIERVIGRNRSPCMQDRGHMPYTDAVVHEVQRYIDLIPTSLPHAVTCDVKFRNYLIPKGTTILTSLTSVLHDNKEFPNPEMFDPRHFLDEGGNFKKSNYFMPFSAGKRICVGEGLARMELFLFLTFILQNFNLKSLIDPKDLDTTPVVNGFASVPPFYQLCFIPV
Sequence of UGT1A4 (P22310 29-534): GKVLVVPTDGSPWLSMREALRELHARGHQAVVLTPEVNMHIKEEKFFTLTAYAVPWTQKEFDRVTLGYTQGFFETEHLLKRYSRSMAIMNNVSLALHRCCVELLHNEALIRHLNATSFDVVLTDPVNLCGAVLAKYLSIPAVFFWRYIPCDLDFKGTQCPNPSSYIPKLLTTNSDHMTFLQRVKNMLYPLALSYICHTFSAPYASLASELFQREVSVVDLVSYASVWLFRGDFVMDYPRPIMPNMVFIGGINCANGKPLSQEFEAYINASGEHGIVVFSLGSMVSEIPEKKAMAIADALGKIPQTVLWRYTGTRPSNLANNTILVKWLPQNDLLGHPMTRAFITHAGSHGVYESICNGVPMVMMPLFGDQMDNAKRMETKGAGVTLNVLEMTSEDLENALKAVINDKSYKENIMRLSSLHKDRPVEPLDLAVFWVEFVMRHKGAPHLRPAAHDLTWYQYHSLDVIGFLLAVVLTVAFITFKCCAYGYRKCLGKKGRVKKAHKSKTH
Sequence of MRP4 (O15439 whole entry): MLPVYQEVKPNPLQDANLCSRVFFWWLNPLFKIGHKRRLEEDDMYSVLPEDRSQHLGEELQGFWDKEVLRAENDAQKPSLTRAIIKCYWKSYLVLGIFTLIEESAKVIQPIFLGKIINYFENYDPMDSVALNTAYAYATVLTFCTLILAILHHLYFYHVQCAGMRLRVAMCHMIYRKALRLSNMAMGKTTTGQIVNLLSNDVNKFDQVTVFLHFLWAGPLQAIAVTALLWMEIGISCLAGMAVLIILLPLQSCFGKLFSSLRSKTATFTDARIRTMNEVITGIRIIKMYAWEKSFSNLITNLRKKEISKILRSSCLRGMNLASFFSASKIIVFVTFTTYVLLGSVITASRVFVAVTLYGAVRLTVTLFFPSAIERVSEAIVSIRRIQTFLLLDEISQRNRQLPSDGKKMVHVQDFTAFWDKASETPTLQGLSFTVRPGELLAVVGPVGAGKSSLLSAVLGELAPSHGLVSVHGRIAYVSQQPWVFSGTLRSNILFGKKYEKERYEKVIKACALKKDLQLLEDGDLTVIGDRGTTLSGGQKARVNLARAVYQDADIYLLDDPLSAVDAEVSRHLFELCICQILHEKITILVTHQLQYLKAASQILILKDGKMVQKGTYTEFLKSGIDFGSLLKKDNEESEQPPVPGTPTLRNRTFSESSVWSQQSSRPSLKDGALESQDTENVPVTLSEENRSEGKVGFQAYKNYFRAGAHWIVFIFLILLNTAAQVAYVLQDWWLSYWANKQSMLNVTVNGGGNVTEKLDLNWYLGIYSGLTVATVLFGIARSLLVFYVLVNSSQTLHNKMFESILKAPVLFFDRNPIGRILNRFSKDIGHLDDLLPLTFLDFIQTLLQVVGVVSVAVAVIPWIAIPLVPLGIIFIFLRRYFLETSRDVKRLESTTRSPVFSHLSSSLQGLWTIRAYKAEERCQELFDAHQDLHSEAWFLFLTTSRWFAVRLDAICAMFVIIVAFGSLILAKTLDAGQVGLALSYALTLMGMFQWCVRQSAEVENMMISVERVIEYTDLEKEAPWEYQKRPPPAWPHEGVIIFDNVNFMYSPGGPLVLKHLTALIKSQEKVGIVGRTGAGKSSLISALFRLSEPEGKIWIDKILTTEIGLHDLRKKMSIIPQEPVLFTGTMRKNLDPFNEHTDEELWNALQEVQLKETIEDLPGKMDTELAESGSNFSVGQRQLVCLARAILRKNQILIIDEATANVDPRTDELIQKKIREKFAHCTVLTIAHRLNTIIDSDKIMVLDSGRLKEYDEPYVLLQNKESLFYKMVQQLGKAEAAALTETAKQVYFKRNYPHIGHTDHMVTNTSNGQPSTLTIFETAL
Sequence of UGT2B17 (O75795 24-530): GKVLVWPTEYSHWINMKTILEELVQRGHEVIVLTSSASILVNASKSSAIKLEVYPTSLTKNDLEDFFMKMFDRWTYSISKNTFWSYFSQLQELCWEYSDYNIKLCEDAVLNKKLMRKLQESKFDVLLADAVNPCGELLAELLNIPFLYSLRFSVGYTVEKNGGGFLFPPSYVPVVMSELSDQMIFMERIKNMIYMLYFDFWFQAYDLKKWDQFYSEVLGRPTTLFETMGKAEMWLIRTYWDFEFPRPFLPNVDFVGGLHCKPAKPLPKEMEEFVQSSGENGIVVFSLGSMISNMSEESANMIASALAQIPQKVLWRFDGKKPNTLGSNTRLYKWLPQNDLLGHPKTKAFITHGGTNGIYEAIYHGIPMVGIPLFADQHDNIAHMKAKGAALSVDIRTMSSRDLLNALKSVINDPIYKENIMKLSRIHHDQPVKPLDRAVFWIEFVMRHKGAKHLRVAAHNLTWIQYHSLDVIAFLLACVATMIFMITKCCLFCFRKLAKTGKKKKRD
Sequence of MRP3 (O15438 whole entry): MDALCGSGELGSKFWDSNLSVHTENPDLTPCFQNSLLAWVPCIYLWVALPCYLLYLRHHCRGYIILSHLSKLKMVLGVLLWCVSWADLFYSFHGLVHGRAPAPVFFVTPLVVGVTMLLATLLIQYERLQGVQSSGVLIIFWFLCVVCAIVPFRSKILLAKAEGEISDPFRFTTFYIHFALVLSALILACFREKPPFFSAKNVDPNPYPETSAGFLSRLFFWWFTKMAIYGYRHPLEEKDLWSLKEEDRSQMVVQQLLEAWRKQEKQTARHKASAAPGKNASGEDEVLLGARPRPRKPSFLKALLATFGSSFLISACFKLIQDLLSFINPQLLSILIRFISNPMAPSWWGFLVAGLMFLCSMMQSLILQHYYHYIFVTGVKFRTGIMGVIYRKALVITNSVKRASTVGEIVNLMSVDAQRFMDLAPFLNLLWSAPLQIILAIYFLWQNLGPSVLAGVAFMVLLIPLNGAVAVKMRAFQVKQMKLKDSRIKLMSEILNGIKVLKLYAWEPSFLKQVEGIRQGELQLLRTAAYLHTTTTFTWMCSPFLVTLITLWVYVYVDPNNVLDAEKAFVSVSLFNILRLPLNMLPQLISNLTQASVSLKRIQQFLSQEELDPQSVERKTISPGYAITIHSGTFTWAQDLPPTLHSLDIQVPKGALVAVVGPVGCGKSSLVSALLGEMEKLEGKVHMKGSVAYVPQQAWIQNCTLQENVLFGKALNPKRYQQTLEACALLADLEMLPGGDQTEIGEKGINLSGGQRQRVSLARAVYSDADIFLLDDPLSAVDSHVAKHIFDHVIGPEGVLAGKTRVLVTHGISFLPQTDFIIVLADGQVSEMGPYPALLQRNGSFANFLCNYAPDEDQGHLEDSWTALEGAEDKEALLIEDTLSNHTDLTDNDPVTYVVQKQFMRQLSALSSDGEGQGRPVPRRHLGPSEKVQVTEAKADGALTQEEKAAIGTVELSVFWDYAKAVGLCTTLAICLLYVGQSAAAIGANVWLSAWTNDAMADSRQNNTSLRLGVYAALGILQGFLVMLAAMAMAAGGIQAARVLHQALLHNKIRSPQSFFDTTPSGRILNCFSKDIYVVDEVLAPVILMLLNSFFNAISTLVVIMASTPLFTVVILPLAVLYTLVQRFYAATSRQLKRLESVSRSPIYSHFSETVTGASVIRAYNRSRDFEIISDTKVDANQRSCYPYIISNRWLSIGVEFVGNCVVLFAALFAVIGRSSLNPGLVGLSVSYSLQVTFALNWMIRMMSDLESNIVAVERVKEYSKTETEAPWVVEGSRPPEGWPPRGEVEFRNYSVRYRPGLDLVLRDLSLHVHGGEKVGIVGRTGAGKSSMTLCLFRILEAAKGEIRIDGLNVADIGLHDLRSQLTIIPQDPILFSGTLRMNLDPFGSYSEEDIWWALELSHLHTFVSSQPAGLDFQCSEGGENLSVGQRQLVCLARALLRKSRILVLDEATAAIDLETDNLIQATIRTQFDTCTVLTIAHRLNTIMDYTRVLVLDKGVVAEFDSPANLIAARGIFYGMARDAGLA

**Q.** For `Oc1cccc(-c2nc(N3CCOCC3)c3oc4ncccc4c3n2)c1` [PI-103], which IC50 [1] is on record?
**A.** The IC50 was 6890 ± 730 nM.

**Q.** And the Ki [1]?
**A.** The Ki was 2580 ± 840 nM.

**Q.** What about the Type of inhibition ([1]; UGT1A3, 4-MU) of the same compound?
**A.** Its Type of inhibition is “Mixed-type”.

**Q.** What about the α ([1]; UGT1A3, 4-MU, mixed-type model (selected)) of the same compound?
**A.** The α was 2.97 ± 1.61.

**Q.** What about the IC50 [2] of the same compound?
**A.** The IC50 was 590 ± 60 nM.

**Q.** And the Ki [2]?
**A.** Its Ki is 530 ± 30 nM.

**Q.** What about the residual activity ([2]; CYP2C19, 100 μM PI-103) of the same compound?
**A.** The residual activity was 14.67 % of the negative control.

**Q.** What about the Type of inhibition ([2]; CYP2C19, mephenytoin) of the same compound?
**A.** The Type of inhibition was “Noncompetitive”.

**Q.** And the Ki [3]?
**A.** The Ki was 13800 nM.

**Q.** What about the “maximal rate change (activation of UGT1A4)” value ([3]; TFP-N-glucuronidation) of the same compound?
**A.** Its value is 1.6 fold.

**Q.** What about the “reduction in fmet value” [4] of the same compound?
**A.** The value was 29.2%.

**Q.** What about the IC50 [5] of the same compound?
**A.** Its IC50 is 370 ± 40 nM.

**Q.** What about the Ki [5] of the same compound?
**A.** The Ki was 380 ± 30 nM.

**Q.** What about the residual activity ([5]; CYP1A2, 100 μM PI-103) of the same compound?
**A.** Its residual activity is 8.63 % of the negative control.

**Q.** What about the Type of inhibition ([5]; CYP1A2, phenacetin) of the same compound?
**A.** Its Type of inhibition is “Noncompetitive”.

**Q.** And the “decrease in fmet value of PI-103” value [6]?
**A.** The value was 33.8%.

**Q.** What about the inhibitory effect [8] of the same compound?
**A.** The inhibitory effect was “negligible”.

**Q.** And the IC50 [9]?
**A.** The IC50 was 2250 ± 280 nM.

**Q.** And the Ki [9]?
**A.** Its Ki is 640 ± 220 nM.

**Q.** What about the residual activity ([9]; CYP2B6, 100 μM PI-103) of the same compound?
**A.** Its residual activity is 29.70 % of the negative control.

**Q.** And the Type of inhibition ([9]; CYP2B6, bupropion)?
**A.** The Type of inhibition was “Mixed-type”.

**Q.** And the α ([9]; CYP2B6, bupropion, mixed-type model (selected))?
**A.** The α was 5.09 ± 4.48.

**Q.** What about the “alteration in fmet value of PI-103” value [10] of the same compound?
**A.** The value was 9.2%.
